Key:
Phosphodiesterase 4 [1] = target: T1, Phosphodiesterase 4 (Homo sapiens, UniProt P27815+Q08499+Q07343+Q08493); assay: Binding affinity at Phosphodiesterase 4 by measuring displacement of (+/-)-[3H]- Rolipram to guinea pig brain membranes.; assay type: tissue-based, Cavia porcellus; settings: target entry is the homologue from another species
Outline: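 Guinea pig brain membranes (amount equal to 500 μg brain tissue per sample) incubated with 2 nM (±)-[3H]rolipram (24.7 Ci/mmol).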

Phosphodiesterase 4 [2] = target: T1, Phosphodiesterase 4; assay: Concentration to inhibit 50% of Phosphodiesterase 4 (PDE-4) from guinea pig macrophages; assay type: protein assay, Cavia porcellus; settings: target entry is the homologue from another species
Outline: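 Enzyme source: homogenate of guinea pig peritoneal macrophages, Percoll-purified and adherence-selected, from Dunkin Hartley animals pretreated with horse serum. Two-step radioisotopic hydrolysis assay with 1 μM cAMP substrate in 20 mM Tris-HCl pH 8.0, 10 mM MgCl2, 4 mM 2-mercaptoethanol, 0.2 mM EGTA, 0.05 mg/mL BSA.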

Canis familiaris [3] = assay: Emetic effect in dogs at 3 mg/kg intravenous dose, 0 of 4 animals affected; assay type: functional, Canis lupus familiaris
PBMC = assay: Inhibition of TNF-alpha release from LPS-stimulated human mononuclear cells; assay type: functional, cell-based
Canis familiaris [4] = assay: Emetic effect in dogs at 0.7 mg/kg intravenous dose, 0 of 4 animals affected; assay type: functional, Canis lupus familiaris
Outline: (§1)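 Male and female beagles, 1–2 years old, 8–10 kg, food withheld the morning of testing. Compound in 100% DMSO given as a slow iv bolus into the cephalic vein over 30 s at 0.03 mL/kg. Dogs observed for up to 2 h or until emesis occurred. Usually 4 dogs (2 male, 2 female) per test.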

[5] = (§2) Inhibition of tumor necrosis factor alpha (TNF-alpha) release in murine endotoxemia model after peroral administration
Outline: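 Male Balb/c mice, 20–25 g, were dosed orally in 0.25% methylcellulose/0.2% Tween-20 in water 4 h before an ip challenge with E. coli 055:B5 LPS at 30 μg/mouse. ED50 was taken from dose–response curves, n = 6 animals/group.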

[6] = Inhibition of tumor necrosis factor alpha (TNF-alpha) release in murine endotoxemia model
Outline: (§3)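 Male Balb/c mice, 20–25 g, dosed orally in 0.25% methylcellulose/0.2% Tween-20 in water 4 h before ip challenge with E. coli 055:B5 LPS at 30 μg/mouse. Serum TNF-α measured by ELISA. ED50 taken from dose–response curves, n = 6 mice/group.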

Canis familiaris [7] = assay: Emetic effect in dogs at 1 mg/kg intravenous dose, 0 of 4 animals affected; assay type: functional, Canis lupus familiaris; outline: as §1
[8] = Inhibition of tumor necrosis factor alpha (TNF-alpha) release in murine endotoxemia model after peroral administration at 30 mg/kg.; assay type: organism-based; parameters: dose 30 mg/kg
Canis familiaris [9] = assay: Emetic effect in dogs at 0.01 mg/kg intravenous dose, 1 of 2 animals affected; assay type: functional, Canis lupus familiaris; outline: as §1
Canis familiaris [10] = assay: Emetic effect in dogs at 0.03 mg/kg intravenous dose, 2 of 2 animals affected; assay type: functional, Canis lupus familiaris; outline: as §1
[11] = as §2; outline: as §3; remark: listed apart in the source
Canis familiaris [12] = assay: Emetic effect in dogs at 0.2 mg/kg intravenous dose, 2 of 2 animals affected; assay type: functional, Canis lupus familiaris; outline: as §1

SMILES | Ki (Phosphodiesterase 4 [1]) | IC50 (Phosphodiesterase 4 [2]) | also measured
COc1ccc(C2(Cc3ccncc3)C(=O)c3ccc(O)cc3C2=O)cc1OC1CCCC1 (stereo unspecified) | 45 nM | 100 nM | 
COc1ccc(C2(Cc3ccncc3)Cc3cc(OCc4ccccc4)ccc3C2=O)cc1OC1CCCC1 (stereo unspecified) | 60 nM | 20 nM | 
COc1ccc(C2(Cc3ccncc3)C(O)c3ccccc3C2O)cc1OC1CCCC1 (stereo unspecified) | > 10000 nM | > 10000 nM | 
COc1ccc(C2(Cc3ccncc3)C(=O)c3ccc(OCc4ccccc4)cc3C2=O)cc1OC1CCCC1 (single isomer, unassigned; (+)) [listing 1 of 2 here] | 20 nM | 4 nM | Ratio (Canis familiaris [3]): 0; IC50 (PBMC): 200 nM; Ratio (Canis familiaris [4]): 0
COc1ccc(C2(Cc3ccncc3)C(=O)c3ccc(OCC(=O)O)cc3C2=O)cc1OC1CCCC1 (stereo unspecified) | 20 nM | 50 nM | 
COc1ccc(C2(Cc3ccncc3)C(=O)c3ccc(OC(=O)N4CCC(N5CCCCC5)CC4)cc3C2=O)cc1OC1CCCC1 (stereo unspecified) | 20 nM | 30 nM | ED50 [5]: 15 mg/kg; Ratio (Canis familiaris [3]): 0
COc1ccc(C2(Cc3cc[n+]([O-])cc3)C(=O)c3ccccc3C2=O)cc1OC1CCCC1 | 20 nM | 50 nM | 
COc1ccc(C2(Cc3ccncc3)C(=O)c3ccc(OCc4ccncc4)cc3C2=O)cc1OC1CCCC1 (stereo unspecified) | 30 nM | 14 nM | 
COc1ccc(C2(Cc3ccncc3)C(=O)c3ccc(OC4CCN(C)CC4)cc3C2=O)cc1OC1CCCC1 (stereo unspecified) | 60 nM | 30 nM | 
COc1ccc(C2(Cc3ccc(O)cc3)C(=O)c3ccccc3C2=O)cc1OC1CCCC1 | 260 nM | 70 nM | 
COc1ccc(C2(Cc3ccncc3)C(=O)c3ccc(OCc4ccccc4)cc3C2=O)cc1OC1CCCC1 (stereo in doubt; (+)-17) | 20 nM | 6 nM | 
COc1ccc(C2(Cc3ccccc3)C(=O)c3ccccc3C2=O)cc1OC1CCCC1 | 2300 nM | 500 nM | 
COc1ccc([C@H](Cc2ccncc2)c2ccccc2)cc1OC1CCCC1 [CDP840] |  |  | ED50 [6]: 25 mg/kg; Ratio (Canis familiaris [7]): 0
COc1ccc(C2(Cc3ccncc3)Cc3ccccc3C2)cc1OC1CCCC1 | 1600 nM | 750 nM | 
COc1ccc(C2(Cc3ccncc3)C(=O)c3ccc(OCc4ccccc4)cc3C2=O)cc1OC1CCCC1 (stereo in doubt; (+)-18) | 20 nM | 30 nM | 
CCOc1ccc2c(c1)C(=O)C(Cc1ccncc1)(c1ccc(OC)c(OC3CCCC3)c1)C2=O (stereo unspecified) | 20 nM | 12 nM | 
COc1ccc(C2(Cc3ccncc3)C(=O)c3ccccc3C2=O)cc1OC1CCCC1 | 10 nM | 30 nM | IC50 (PBMC): 200 nM; inhibition [8]: 0%
COc1ccc(C2(Cc3c(Cl)cncc3Cl)C(=O)c3ccccc3C2=O)cc1OC1CCCC1 | 1700 nM | 3000 nM | 
COc1ccc(C2(Cc3ccncc3)C(=O)c3ccc(OCc4ccccc4)cc3C2=O)cc1OC1CCCC1 (single isomer, unassigned; (+)) [listing 2 of 2 here] |  |  | inhibition [8]: 40%
COc1ccc(C2CNC(=O)C2)cc1OC1CCCC1 (stereo unspecified) [ROLIPRAM] |  |  | Ratio (Canis familiaris [9]): 1; Ratio (Canis familiaris [10]): 2; ED50 [11]: 8 mg/kg; Ratio (Canis familiaris [12]): 2; IC50 (PBMC): 500 nM
COc1ccc(C2C(=O)c3ccccc3C2=O)cc1OC1CCCC1 | > 10000 nM | > 10000 nM | 
